Bioassay records: PubChem, The Scripps Research Institute Molecular Screening Center
CHO parental Ca – counter-screen for OX1R antagonists: effect in parental CHO cells; parental CHO-K1, ATP-induced calcium, Fluo-8 fluorescence; inhibition, % at 5.6 µM; hit rate 0.63% among 330,000; AID 463079;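 active = inhibition above that plate's mean sample inhibition plus 3 SD, cut at about 26% in these data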;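 also: 0% = ATP-challenged DMSO wells and 100% = DMSO wells without ATP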
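Test system: parental CHO cells; detection: calcium-sensitive Fluo-8 fluorescence; evaluation: percent inhibition of calcium signal; also added: ATP as calcium-mobilizing challenge; repeats: one well per compound; control set: ATP-challenged DMSO wells low, unchallenged DMSO wells high; compound: single nominal dose of 5.6 µM per compound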
OX1R antag-1 – human HCRTR1 antagonism. AID 434989. O43613. CHO/OX1R cells, Fluo-8 calcium fluorescence, orexin A. hit rate 0.43% among 330,000. inhibition, % at 5 µM;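 active = inhibition above its plate's threshold, mean inhibition of all tested compounds on the plate plus 3 SD, cut at about 37% in these data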;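 also: 0% = orexin A challenge wells and 100% = SB-334867-A antagonist wells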
OX1R antag-2 – antagonists of human orexin 1 receptor (OX1R); O43613; OX1R-expressing cells, FRET antagonist read-out; inhibition, % at 6.6 µM; hit rate 1.8% among 330,000; in the data active = inhibition mostly above about 38%, no sharp cut-off; inactive = mostly below about 40%;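 also: 0% = agonist challenge alone and 100% = reference antagonist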
TAAR1 antag – antagonists of human TAAR1; AID 624466; CHO RD-HGA16 TAAR1, Fluo-8 calcium fluorescence, antagonist; inhibition, % at 3 µM; hit rate 1.5% among 360,000;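 active = inhibition above a per-plate cutoff, the mean inhibition of test compounds on that plate plus 3 SD, cut at about 49% in these data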;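 also: 0% = DMSO plus EC80 beta-PEA response and 100% = DMSO alone without agonist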
Target sequence (Q96RJ0 whole entry, looked up): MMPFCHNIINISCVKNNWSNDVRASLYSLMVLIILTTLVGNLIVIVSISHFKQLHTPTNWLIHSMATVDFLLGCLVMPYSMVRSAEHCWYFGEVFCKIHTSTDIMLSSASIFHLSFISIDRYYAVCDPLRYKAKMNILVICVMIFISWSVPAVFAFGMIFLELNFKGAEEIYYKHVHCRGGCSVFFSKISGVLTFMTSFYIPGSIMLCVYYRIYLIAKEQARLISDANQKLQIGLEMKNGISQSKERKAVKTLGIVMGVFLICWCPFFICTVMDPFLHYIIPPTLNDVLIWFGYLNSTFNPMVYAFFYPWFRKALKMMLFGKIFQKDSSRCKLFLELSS
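test system = CHO RD-HGA16 cells bearing hTAAR1 | replication = singlicate | controls = DMSO-only wells and EC80 β-PEA-stimulated wells | reagent = EC80 β-phenethylamine stimulus | read-out basis = percent inhibition of PEA-evoked calcium signal, max/basal emission ratio | schedule = seeding 17-24 h prior, 75-min 37 °C, 30-min RT dye loading | signal = kinetic Fluo-8 calcium fluorescence measurement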
TAAR1 agonist – human TAAR1 agonism. hit rate 0.99% among 360,000. activation, % at 3 µM. CHO RD-HGA16 TAAR1, Fluo-8 calcium fluorescence; vehicle wells 0%, saturating PEA agonist 100%. Q96RJ0. AID 624467;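 active = activation above the mean activation of all test compounds in the run plus 3 SD, cut at about 38% in these data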
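Benchmarks: low control DMSO, high control PEA (EC100); System: CHO RD-HGA16 cells carrying human TAAR1 plus Gα16; Detection: Fluo-8 fluorescence, 5 s baseline then 140 s kinetic read; Schedule: 17-24 h plating, Fluo-8 75 min 37 °C, 30 min RT; Read-out basis: % activation from peak over basal fluorescence ratio, DMSO-to-PEA scaled.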
GPR7 antagonist – human neuropeptides B/W receptor 1 antagonism | P48145 | GPR7-expressing cells, fluorescence antagonist assay | inhibition, % at 4.4 µM | hit rate 1.1% among 290,000 | AID 1861; in the data active = inhibition above about 16%, passing the limit was not always enough;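 also: cells stimulated with the agonist NPW; 0% = agonist with vehicle and 100% = vehicle without agonist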
Target sequence (P48145 whole entry, looked up): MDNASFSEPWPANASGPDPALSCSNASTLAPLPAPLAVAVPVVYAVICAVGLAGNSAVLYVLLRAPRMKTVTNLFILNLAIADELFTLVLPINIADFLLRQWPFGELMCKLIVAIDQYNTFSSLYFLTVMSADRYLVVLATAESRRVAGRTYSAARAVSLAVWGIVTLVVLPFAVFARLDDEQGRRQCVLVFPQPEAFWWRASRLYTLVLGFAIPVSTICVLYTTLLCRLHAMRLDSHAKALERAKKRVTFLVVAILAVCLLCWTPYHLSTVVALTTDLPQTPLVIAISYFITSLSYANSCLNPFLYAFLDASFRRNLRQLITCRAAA
Starred values were filed as active, the others as inactive; . = no result shown. A selection: hits, their analogues and other compounds. The true share with any hit is near 4.5%.

SMILES | CHO parental Ca | OX1R antag-1 | OX1R antag-2 | TAAR1 antag | TAAR1 agonist | GPR7 antagonist
Cc1cc(C)c(S(=O)(=O)/N=C2/C=C(Sc3ncn[nH]3)C(=O)c3ccccc32)cc1C | -6 | 0 | 63* | 45 | 30 | -14
Clc1ccc2[nH]c3c(NCCCN4CCOCC4)ncnc3c2c1 | -9 | -8 | 9 | 18 | 0 | 20*
CCN(CC(=O)Nc1c(F)cccc1F)C(=O)c1cc(S(=O)(=O)N(C)C)ccc1N1CCCC1 | -18 | -12 | 14 | -3 | 2 | .
N#C/C=C/N1CCN(C(=O)c2ccco2)CC1 | -6 | 11 | -1 | -34 | 41* | .
O=S1(=O)N[C@H](Cc2ccccc2)COc2cc(N3CCSCC3)ccc21 | . | . | . | 5 | 2 | .
O=[N+]([O-])c1ccc(COc2ccccc2CO)cc1 | . | . | . | -10 | -1 | .
CCOC(=O)C1=C(COC(=O)c2ccc([N+](=O)[O-])o2)NC(=O)NC1C (centres undefined) | -5 | -16 | 30* | 2 | 3 | .
O=[N+]([O-])c1ccc(S(=O)(=O)c2ccccc2)nc1 | 25 | 20 | 59* | 18 | 1 | 32
Cc1cc(S(=O)(=O)c2ccc([N+](=O)[O-])cn2)ccc1Br | 55* | 34 | 32 | 41 | 7 | .
COc1ccccc1C(=O)Nc1cccc2cccnc12 | -19 | -3 | 73* | -8 | -1 | -2
Cc1nnc(N/N=C/c2ccc(-c3ccc(Br)cc3)o2)n1N | -7 | -18 | 40* | -5 | 2 | -16
CCC(CC)=NNc1ccc(S(N)(=O)=O)cc1[N+](=O)[O-] | 4 | -1 | 46* | -8 | -1 | 2
COc1ccc(-c2nc(NC(=O)c3ccco3)sc2C)cc1 | . | . | . | 19 | 7 | .
O=C1CCCc2c1nc(-c1ccc([N+](=O)[O-])cc1)n2O | 1 | -14 | 48* | -4 | 1 | -6
CS(=O)(=O)c1ccc(C(=O)OCC(=O)NC23CC4CC(CC(C4)C2)C3)cc1[N+](=O)[O-] | 68* | 42* | 26 | 21 | 10 | 15
N=c1c(C(=O)NCC2CCCO2)cc2c(=O)n3ccccc3nc2n1Cc1ccccc1 (centres undefined) | -18 | -3 | 51* | -14 | 0 | -14
COC(=O)c1ccc(NC(=O)COC(=O)CCC2CCCC2)cc1 | -24 | -10 | 7 | 1 | -2 | .
CC1(C)OC(=O)C2=C(C[C@@H](CCC(F)(F)F)O[C@H]2c2ccc(F)cc2)O1 | . | . | . | -14 | 0 | .
CCCCN1C(=O)/C(=C/C=C2\Oc3ccccc3N2CC)SC1=S | . | . | . | 90* | 180* | 10
COC(=O)c1ccc(N2C(=O)CC(N3CCN(c4ccccc4)CC3)C2=O)cc1 (centres undefined) | -6 | -17 | 30 | -17 | 1 | 19*
CCOc1cccc(C2/C(=C(/O)c3ccc4c(c3)CC(C)O4)C(=O)C(=O)N2CCCn2ccnc2)c1 (centres undefined) | -14 | -12 | 20 | -25 | 0 | 16
NC(=O)CC1NC(=O)c2cc([N+](=O)[O-])cc(I)c2OCCC(C(N)=O)NC(=O)[C@@H]2CCCN2C1=O (some centres undefined) | -11 | -15 | 61* | 1 | 0 | -7
CC(=O)c1ccsc1-c1c(C)cc2oc(=O)cc(-c3ccccc3)c2c1C | -32 | -15 | 24 | -42 | 1 | .
Nc1nc(NCc2ccc(Cl)cc2)nc(NCCO)c1[N+](=O)[O-] | -25 | -30 | 20 | -30 | 45* | -15
Cc1ccc(C(C)C)c(OCCNCCc2ccccc2)c1 | -3 | -16 | 3 | 25 | 44* | 20
SMILES | CHO parental Ca | OX1R antag-1 | OX1R antag-2 | TAAR1 antag | TAAR1 agonist | GPR7 antagonist
OC(c1ccc(F)cc1)c1nc(-c2cc3ccccc3o2)cs1 (centres undefined) | . | . | . | 75* | 45* | .
CCC(CO)Oc1cc(NCc2ccc(C)cc2)c2ncn(C(C)C)c2c1 (centres undefined) | -28 | -32 | 16 | -5 | 6 | .
O=C(CSCc1ccc(F)cc1)NCc1ccco1 | -8 | -9 | 19 | -1 | 2 | -13
CCN(CCNCC(O)COCc1ccc(Cl)cc1)c1cccc(C)c1 (centres undefined) | -4 | -22 | 2 | 19 | 40* | 8
CCOc1ccccc1C(=O)Nc1cccc2ccccc12 | -9 | -15 | 53* | 21 | 3 | -17
Cc1nn2c(-c3cccc(NC(=O)c4ccco4)c3)nnc2c2ccccc12 | -27 | -24 | 34 | 26 | 13 | -17
O=[N+]([O-])c1ccccc1NS(=O)(=O)c1ccccc1 | . | . | . | 11 | 1 | .
O=C(Cc1cccs1)Nc1ccc(-c2nnc(-c3ccccc3)o2)cc1 | -18 | -26 | 19 | 9 | 13 | -4
C[C@H](O)[C@@H]1C(=O)N2CCc3c([nH]c4ccccc34)[C@@H]2C[C@@H]1N(C)Cc1ccc2c(c1)OCO2 | . | . | . | 23 | 2 | .
COC(=O)c1nc2nc(-c3cccs3)cc(C(F)(F)F)n2n1 | -4 | -5 | 77* | 1 | 3 | -5
Cc1ccc(O)c(C2=Nc3ccccc3N=C(c3ccc([N+](=O)[O-])cc3)C2)c1 | -4 | -8 | 9 | 23 | 41* | 6
COc1ccccc1CN1CCC(CNS(=O)(=O)c2cc(-c3onc(C)c3C)ccc2OC)CC1 | -31 | -4 | 21 | -19 | 3 | 22
CC(=O)CC(=O)NC(=NC1CCCCC1)Nc1nc(C)cc(C)n1 | 2 | -7 | 16 | -23 | 0 | 21*
COc1ccc(S(=O)(=O)N2CCCOC2CNC(=O)C(=O)NCc2ccccc2C)cc1 (centres undefined) | . | . | . | -16 | 2 | .
O=C(CN1C(=O)COc2ccccc21)N1CCN(C2CCCCC2)CC1 | -8 | -29 | 16 | 4 | 1 | -5
N=c1c(C(=O)NCC2CCCO2)cc2c(=O)n3ccccc3nc2n1Cc1ccccc1Cl (centres undefined) | -6 | -4 | 30 | 7 | -1 | 9
O=C(Nc1ccc(-n2nncc2-c2ccco2)cc1)c1cc2ccccc2oc1=O | 54* | -13 | 10 | . | . | -12
Cc1cccc2nc(Cn3c(=O)n(CCC(=O)NCc4ccco4)c(=O)c4ccccc43)cc(=O)n12 | . | . | . | -21 | -1 | .
C[C@H](CO)N1C[C@H](C)[C@H](CN(C)C(=O)Nc2cccc3ccccc23)OCc2cnnn2CCCC1=O | . | . | . | -7 | 0 | .
COc1ccccc1C(=O)Nc1nnc(-c2ccc3c(c2)CCCC3)o1 | -4 | -18 | 68* | -11 | -1 | -5
COc1ccc(-c2n[nH]c(C)c2-c2ccc(Cl)cc2)c(O)c1OC | -10 | -8 | 69 | 54* | 19 | -13
CCOc1ccc(NC(=O)CN(C)C(=O)c2cccc3ccccc23)cc1OCC | . | . | . | -12 | 2 | .
